What was measured:
HeLa = experiment: In vitro anticellular activity tested against HeLa S3 cells; type: functional, cell-based; details: Homo sapiens
Summary of the method: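 HeLa S3 cells seeded on day 0, then exposed to drug for 1 h on day 1; anticellular activity determined by a previously described method.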

CCRF S-180 [1] = experiment: Optimal dose towards sarcoma 180 cells, inoculated subcutaneously to the axillary region of ddY mice; type: functional, Mus musculus
Summary of the method: (§1)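 Sarcoma 180 cells implanted sc in the axillary region of ddY mice on day 0; compounds given iv on day 1. Tumor volume compared treated versus control (T/C). 50% growth-inhibitory dose calculated from the dose-response curve; optimal dose also recorded.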

Mus musculus [2] = experiment: In vivo antitumor activity against lymphatic leukemia P388 cells sensitive to mitomycin C (MMC) was measured as maximal increase in life span of the treated mice at optimal dose of 3.1 mg/kg; type: functional
CCRF S-180 [3] = experiment: Tumor volume of sarcoma 180 cells which were inoculated […] to the axillary region of ddY mice, after treatment; type: functional, Mus musculus
Mus musculus [4] = experiment: In vivo antitumor activity against lymphatic leukemia P388 cells resistant to mitomycin C (MMC) was measured as maximal increase in life span of the treated mice at optimal dose of 50 mg/kg; type: functional
Mus musculus [5] = experiment: Effective dose that gave 50% inhibition of tumor growth was calculated towards sarcoma 180 cells which were inoculated subcutaneously to the axillary region of ddY mice; type: functional; details: Mus musculus, 180, sc; summary of the method: as §1
Mus musculus [6] = experiment: In vivo antitumor activity against lymphatic leukemia P388 cells sensitive to mitomycin C (MMC) was measured as maximal increase in life span of the treated mice at optimal dose of 13 mg/kg; type: functional
Mus musculus [7] = experiment: In vivo antitumor activity against lymphatic leukemia P388 cells resistant to mitomycin C (MMC) was measured as maximal increase in life span of the treated mice at optimal dose of 46 mg/kg; type: functional
Mus musculus [8] = experiment: In vivo antitumor activity against lymphatic leukemia P388 cells resistant to mitomycin C (MMC) was measured as maximal increase in life span of the treated mice at optimal dose of 1.6 mg/kg; type: functional
Mus musculus [9] = experiment: In vivo antitumor activity against lymphatic leukemia P388 cells sensitive to mitomycin C (MMC) was measured as maximal increase in life span of the treated mice at optimal dose of 0.78 mg/kg; type: functional
Mus musculus [10] = experiment: In vivo antitumor activity against lymphatic leukemia P388 cells sensitive to mitomycin C (MMC) was measured as maximal increase in life span of the treated mice at optimal dose of 50 mg/kg; type: functional

CO[C@@]12[C@H](COC(N)=O)C3=C(C(=O)C(CSC4OC(CO)C(O)C(O)C4O)=C(N)C3=O)N1C[C@@H]1N[C@@H]12 (stereo partly drawn)
IC50 (HeLa): 82 µM

COc1ccccc1SCC1=C(N)C(=O)C2=C(C1=O)N1C[C@@H]3N[C@@H]3[C@]1(OC)[C@@H]2COC(N)=O
IC50 (HeLa): 2.3 µM

COC(=O)CCSCC1=C(N)C(=O)C2=C(C1=O)N1C[C@@H]3N[C@@H]3[C@]1(OC)[C@@H]2COC(N)=O
OD (CCRF S-180 [1]): 3.1 mg/kg | ILS at 3.1 mg/kg (Mus musculus [2]): 69% | T/C (CCRF S-180 [3]): 0.63 min | IC50 (HeLa): 0.97 µM

CO[C@@]12[C@H](COC(N)=O)C3=C(C(=O)C(CSc4nc5ccccc5s4)=C(N)C3=O)N1C[C@@H]1N[C@@H]12
OD (CCRF S-180 [1]): 50 mg/kg | ILS at 50 mg/kg (Mus musculus [4]): 57% | ED50 (Mus musculus [5]): 36 mg/kg | ILS at 13 mg/kg (Mus musculus [6]): 40% | IC50 (HeLa): 0.7 µM

CO[C@@]12[C@H](COC(N)=O)C3=C(C(=O)C(CSc4cccs4)=C(N)C3=O)N1C[C@@H]1N[C@@H]12
OD (CCRF S-180 [1]): 46 mg/kg | ILS at 46 mg/kg (Mus musculus [7]): > 56% | ED50 (Mus musculus [5]): 29 mg/kg | IC50 (HeLa): 4.9 µM

COc1ccc(SCC2=C(N)C(=O)C3=C(C2=O)N2C[C@@H]4N[C@@H]4[C@]2(OC)[C@@H]3COC(N)=O)cc1
IC50 (HeLa): 14 µM

COCC1=C(N)C(=O)C2=C(C1=O)N1CC3NC3[C@]1(OC)[C@@H]2COC(N)=O (stereo partly drawn)
IC50 (HeLa): 2.6 µM

CO[C@@]12[C@H](COC(N)=O)C3=C(C(=O)C(CSc4ncccn4)=C(N)C3=O)N1C[C@@H]1N[C@@H]12
OD (CCRF S-180 [1]): 13 mg/kg | ED50 (Mus musculus [5]): 8.9 mg/kg | ILS at 1.6 mg/kg (Mus musculus [8]): > 92% | ILS at 0.78 mg/kg (Mus musculus [9]): 58% | IC50 (HeLa): 0.95 µM

CCCCOCC1=C(N)C(=O)C2=C(C1=O)N1C[C@@H]3N[C@@H]3[C@]1(OC)[C@@H]2COC(N)=O
IC50 (HeLa): 19 µM

CCCOCC1=C(N)C(=O)C2=C(C1=O)N1C[C@@H]3N[C@@H]3[C@]1(OC)[C@@H]2COC(N)=O
IC50 (HeLa): 5.3 µM

CO[C@@]12[C@H](COC(N)=O)C3=C(C(=O)C(CSc4nnc(C)s4)=C(N)C3=O)N1C[C@@H]1N[C@@H]12
IC50 (HeLa): 1.1 µM

CO[C@@]12[C@H](COC(N)=O)C3=C(C(=O)C(CSCc4ccccc4)=C(N)C3=O)N1C[C@@H]1N[C@@H]12
IC50 (HeLa): 2.2 µM

C=CCOCC1=C(N)C(=O)C2=C(C1=O)N1C[C@@H]3N[C@@H]3[C@]1(OC)[C@@H]2COC(N)=O
IC50 (HeLa): 5.5 µM

CO[C@@]12[C@H](COC(N)=O)C3=C(C(=O)C(CSc4ccccc4Cl)=C(N)C3=O)N1C[C@@H]1N[C@@H]12
IC50 (HeLa): 7.3 µM

COCC1=C(N)C(=O)C2=C(C1=O)N1C[C@H]3[C@H](N3C)[C@]1(O)[C@H]2COC(N)=O (stereo partly drawn)
IC50 (HeLa): > 82 µM

CO[C@@]12[C@H](COC(N)=O)C3=C(C(=O)C(CSc4nc(C)cc(C)n4)=C(N)C3=O)N1C[C@@H]1N[C@@H]12
OD (CCRF S-180 [1]): 6.3 mg/kg | ILS at 3.1 mg/kg (Mus musculus [2]): 50% | IC50 (HeLa): 1.1 µM

CO[C@@]12[C@H](COC(N)=O)C3=C(C(=O)C(COCc4ccccc4)=C(N)C3=O)N1C[C@@H]1N[C@@H]12
IC50 (HeLa): 5.5 µM

CO[C@@]12[C@H](COC(N)=O)C3=C(C(=O)C(CSc4nc[nH]n4)=C(N)C3=O)N1C[C@@H]1N[C@@H]12
IC50 (HeLa): 6.8 µM

CO[C@@]12[C@H](COC(N)=O)C3=C(C(=O)C(CSc4ccccc4)=C(N)C3=O)N1C[C@@H]1N[C@@H]12
OD (CCRF S-180 [1]): 22 mg/kg | ILS at 50 mg/kg (Mus musculus [10]): 45% | ED50 (Mus musculus [5]): 6.1 mg/kg | IC50 (HeLa): 1 µM

CO[C@@]12[C@H](COC(N)=O)C3=C(C(=O)C(CSc4nnnn4-c4ccccc4)=C(N)C3=O)N1C[C@@H]1N[C@@H]12
IC50 (HeLa): 0.27 µM

CO[C@@]12[C@H](COC(N)=O)C3=C(C(=O)C(CSc4ccccn4)=C(N)C3=O)N1C[C@@H]1N[C@@H]12
IC50 (HeLa): 1.8 µM

CO[C@@]12[C@H](COC(N)=O)C3=C(C(=O)C(CSc4ccc([N+](=O)[O-])cc4)=C(N)C3=O)N1C[C@@H]1N[C@@H]12
IC50 (HeLa): 0.78 µM

CO[C@@]12[C@H](COC(N)=O)C3=C(C(=O)C(CSc4ccc(Cl)cc4)=C(N)C3=O)N1C[C@@H]1N[C@@H]12
IC50 (HeLa): 53 µM

COC1=C(C)C(=O)C2=C(C1=O)[C@@H](COC(N)=O)[C@@]1(OC)[C@H]3N[C@H]3CN21 [MITOMYCIN A]
IC50 (HeLa): 0.0024 µM

Source: ChEMBL document CHEMBL1127752, “Synthesis and antitumor activity of novel mitomycin derivatives containing functional groups at the C-6-methyl position” (J Med Chem, 1994)
